GSIS activator: GLuc luminescence reporter in INS-1E cells, primary screen for activators of glucose-dependent secretion of insulin; INS-1E GLuc reporter insulin secretion, 2-3 h; activation, % at 16.6 µM; actives 0.61% (n = 370,000); AID 743287;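 active means lowest replicate activation of at least 40%, so every replicate reaches that level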
CDK5 inh: CDK5/p35 (human) kinase inhibition. AID 488839. Q00535+Q15078. inhibition, % at 10 µM. Recombinant CDK5/p35, ADP-Glo luminescence, 60 min. actives 0.01% (n = 330,000);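 active means highest replicate inhibition of at least 50% and at least 75% of replicates reaching 50%; inconclusive means only one of the two criteria met; inactive means both criteria failed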
Target sequence (Q00535 whole entry, looked up): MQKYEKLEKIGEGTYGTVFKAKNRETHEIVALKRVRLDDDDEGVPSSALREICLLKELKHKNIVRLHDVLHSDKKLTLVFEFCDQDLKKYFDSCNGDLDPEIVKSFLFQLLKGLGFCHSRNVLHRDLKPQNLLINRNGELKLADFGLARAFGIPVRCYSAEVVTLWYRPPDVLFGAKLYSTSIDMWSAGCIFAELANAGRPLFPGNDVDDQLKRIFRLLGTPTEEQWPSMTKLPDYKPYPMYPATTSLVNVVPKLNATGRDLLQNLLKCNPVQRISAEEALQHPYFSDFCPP
Target sequence (Q15078 whole entry, looked up): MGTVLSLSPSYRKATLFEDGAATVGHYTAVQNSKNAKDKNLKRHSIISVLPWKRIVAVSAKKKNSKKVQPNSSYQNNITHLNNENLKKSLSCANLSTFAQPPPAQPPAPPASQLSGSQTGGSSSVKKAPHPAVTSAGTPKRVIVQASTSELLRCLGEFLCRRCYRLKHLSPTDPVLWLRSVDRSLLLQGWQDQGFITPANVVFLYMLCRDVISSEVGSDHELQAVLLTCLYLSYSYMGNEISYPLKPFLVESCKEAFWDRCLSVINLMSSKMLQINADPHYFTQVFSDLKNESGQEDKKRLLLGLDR
Cneo AK release: causes C. neoformans cell lysis | lysis activity, % at 15 µM | AID 651654 | actives 0.2% (n = 360,000) | adenylate kinase release luminescence, 4 h; normalised: neutral wells 0, clomiphene wells 100;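 active means mean lysis activity across replicates of at least 80%, whatever share of replicates individually reach that level; inactive means mean lysis activity below 80%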
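Signal: Adenylate kinase release luminescence | Assay system: Log-phase Cryptococcus neoformans yeast cells | Input: Cells at 5 × 10^6 per mL | Buffer or medium: Fresh YPD growth medium | Compound: Single dose | Schedule: Static 4 h at 37 °C with compound, 1 h detection | Controls: Clomiphene | Read-out: Luminescence rise reflecting yeast cell lysis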
Env fusion inh: inhibitors of HIV Env-mediated cell fusion. HeLa-JRFL Env/CEM21 cell fusion, luciferase. inhibition, % at 12.3 µM. actives 1.1% (n = 360,000);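 active means mean replicate inhibition score of at least 50 and every replicate individually at or above 50; inconclusive means only one of the two criteria met; inactive means mean below 50 and not all replicates reaching 50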
dFosB act-1: activators of mouse delta FosB homodimer; purified delta FosB, TAMRA-CDK5 oligo fluorescence polarization; percent of positive-control signal above neutral wells; activation, % at 25 µM; actives 0.99% (n = 340,000); AID 493131;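 active means mean activation above about 17%, with every replicate also reaching it, limit read from the data, passing the limit was not always enough; inconclusive means only one of the two conditions met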
PAX8 reporter: inhibitors of PAX8 transcriptional activity in RMG-I cells. RMG-I TPO-luciferase reporter, SteadyGlo, 24 h. inhibition, % at 12.6 µM. actives 1.2% (n = 360,000);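 active means mean replicate inhibition at least 60% with every replicate also reaching 60%; inconclusive means only one of the two criteria is met; inactive means mean below 60% and not all replicates reaching 60%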;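 further: luciferase light reporting Pax8 driven TPO promoter activity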
dFosB act-2: enhances mouse delta FosB homodimer binding to DNA; shares compounds with dFosB act-1; purified delta FosB, TAMRA-CDK5 oligo fluorescence polarization; normalised: neutral wells 0, positive control 100; activation, % at 24.9 µM; 2,400 tested, under 10 active; AID 588690;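 active means highest replicate activation at or above 34% and every replicate reaching that threshold; inconclusive means meets only one of the two criteria; inactive means meets neither criterion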;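 further: higher polarization means more probe DNA bound by delta FosB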
Numbers stand for hits; 0 = inactive; ? = inconclusive; - = not tested or not shown; ! = repeats disagree. In the library only some 2.9% were active in any assay of this set; here they are far more common.

SMILES | GSIS activator | CDK5 inh | Cneo AK release | Env fusion inh | dFosB act-1 | PAX8 reporter | dFosB act-2
COc1cccc2sc3cc(C#Cc4ccccn4)ccc3c(=O)c12 | 0 | 0 | 0 | 0 | 0 | 0 | -
C[C@H](CO)N1C[C@H](C)[C@H](CN(C)C(=O)Cc2ccccn2)Oc2ncc(-c3ccc(F)cc3)cc2C1=O | 0 | - | 0 | 0 | - | 0 | -
O=C(CNC(=O)c1cccc(N2C(=O)c3ccccc3C2=O)c1)Nc1ccc(F)c(F)c1 | 0 | 0 | 0 | 0 | 33 | 0 | 0
Nc1nccc(-c2cc(-c3ccc(Cl)cc3Cl)no2)n1 | 0 | 0 | 0 | 0 | 93.1 | 0 | 0
O=c1cc(/N=C/c2coc3c(ccc4ccccc43)c2=O)[nH]c(=S)[nH]1 | 0 | 0 | - | 0 | 43 | 0 | 0
Cc1ccc(CNC(=O)c2ccc(N3CCC4(CC3)CC(c3cccc(Br)c3)=NO4)c(NC(=O)c3c(Cl)cccc3Cl)c2)cc1 | 0 | 0 | 0 | 0 | 24 | 0 | 0
CCn1c([N+](=O)[O-])nc2c1c(=O)[nH]c(=O)n2C | 0 | 0 | 0 | 0 | 0 | 69 | -
COc1ccccc1CN1CC[C@H]2[C@H](CO)Nc3ccc(-c4cccc(F)c4)cc3[C@H]21 | 0 | - | 0 | - | - | 0 | -
CCOC(=O)c1c(C)[nH]c(C(=O)OCC(=O)Nc2ccccc2)c1C | 0 | 0 | 0 | 0 | 27 | 0 | 0
COC(=O)c1ccc(C(=O)Nc2ccc3c(c2)C(=O)NC3=O)cc1 | 0 | 0 | 0 | 0 | 86 | 0 | 0
C[C@H](CO)N1C[C@H](C)[C@H](CN(C)S(=O)(=O)c2cccs2)OCCCC[C@H](C)Oc2ccc(NS(=O)(=O)c3ccccc3)cc2C1=O | 0 | - | 0 | 0 | - | 0 | -
COc1ccc(/C=N/NC(=O)c2[nH]nc3c2CCc2ccccc2-3)cc1OC | 0 | 0 | - | 0 | 88 | 0 | 0
CCOc1cc(/C=N/NC(=O)c2ccc(CN3CCOCC3)cc2)ccc1OCc1ccccc1 | 0 | 0 | 0 | 56 | 21 | 0 | 0
CCc1nn(CC(=O)NCCC2=CCCCC2)c(=O)c2cc3cc(F)ccc3n12 | 0 | 0 | 0 | 0 | 40.6 | 0 | 0
CN1/C(=C\C(=O)CSc2nnc(NCc3ccccc3)s2)C(C)(C)c2ccccc21 | 0 | 0 | 0 | 0 | 23 | 0 | 0
COc1ccccc1NC(=O)Cn1cnc2sc(C(=O)Nc3cc(OC)c(OC)c(OC)c3)c(C)c2c1=O | 0 | 0 | 0 | 0 | 0 | 0 | -
COc1ccc2cc(C(=O)Nc3ccc(Cl)cc3)sc(=O)c2c1OC | 0 | 0 | - | 0 | 71 | 0 | 0
C(=N\Nc1nc(Nc2ccccc2)nc(Nc2ccccc2)n1)/c1cccnc1 | 0 | 0 | - | 0 | 65 | 0 | 0
O=C(N/N=C/c1sc(N2CCOCC2)nc1-c1ccccc1)c1ccccc1Cl | 0 | 0 | 0 | 0 | 0 | 0 | -
CC(=O)N1c2ccc(S(=O)(=O)N3CCCC3C(=O)Nc3cccc(F)c3)cc2CC1C (stereo not given) | 0 | 0 | 0 | 0 | 0 | 0 | -
O=C(Nc1ccc2c(c1)[C@H]1C[C@@H](CC(=O)N3CCOCC3)O[C@@H](CO)[C@H]1O2)C1CCC1 | 0 | - | 0 | 0 | - | 0 | -
CNC[C@@H]1Oc2ccc(NC(=O)NC(C)C)cc2C(=O)N([C@H](C)CO)C[C@@H]1C | 0 | - | 0 | 0 | - | 0 | -
CCOc1ccc(CNC(=O)Cn2nc(C)c3c(C)n(-c4ccc(C)cc4)nc3c2=O)cc1 | 0 | 0 | 0 | 0 | 59.0 | 0 | 0
O=C(CSc1nc(C2CC2)nc2c1cnn2-c1ccccc1)Nc1c[nH]c(=O)[nH]c1=O | 0 | 0 | 0 | 0 | 127 | 0 | 0
CCOC(=O)c1c(C)n(CC(O)CN(C)C)c2cc(Br)c(OC)cc12 (stereo not given) | 0 | 0 | - | 0 | 31.2 | 0 | 0
SMILES | GSIS activator | CDK5 inh | Cneo AK release | Env fusion inh | dFosB act-1 | PAX8 reporter | dFosB act-2
CN(C)C(=O)c1cccc(-c2ccccc2[C@@H]2[C@@H](C#N)N(C(=O)C3CCC3)[C@H]2CO)c1 | 0 | - | - | - | - | - | -
COc1ccc(N2CCN(C(=O)Cc3ccc(-n4c(=O)[nH]c5ccccc5c4=O)cc3)CC2)cc1 | - | 0 | 0 | 0 | 0 | - | -
C=CCN(c1ccccc1)S(=O)(=O)c1cccc(C(=O)Nc2nc3ccccc3[nH]2)c1 | 0 | 0 | 0 | 0 | 47.4 | 0 | 0
CN1CCN(C(=O)C[C@@H]2C[C@@H]3c4cc(NC(=O)Nc5ccc(F)cc5)ccc4O[C@@H]3[C@@H](CO)O2)CC1 | 0 | - | 0 | - | - | - | -
Oc1c(C(Nc2cccc(C(F)(F)F)c2)c2ccncc2)ccc2cccnc12 (stereo not given) | 0 | 0 | - | 0 | 0 | 0 | -
Cc1ccc(C(=O)OCC(=O)Nc2cc(F)ccc2F)cc1NC(=O)c1ccco1 | - | 0 | 0 | 0 | 31.6 | - | 0
Cc1cc(C)cc(NC(=O)[C@H](NC(=O)[C@@H]2Cc3ccccc3CN2)c2ccccc2)c1 | - | 0 | - | - | 47.2 | - | 0
COc1ccc(NC(=O)c2cc(S(=O)(=O)N3CCS(=O)(=O)CC3)ccc2Cl)cc1 | - | 0 | 0 | - | 52 | - | 0
CCCCn1c(N)c(N(CCC(C)C)C(=O)C2CC(=O)N(c3cccc(SC)c3)C2)c(=O)[nH]c1=O (stereo not given) | 0 | 0 | 0 | 0 | 39.7 | 0 | 0
COc1ccc(CNC(=O)Cc2nn(C)c(=O)c3ccccc23)cc1 | - | 0 | - | - | 0 | - | -
CO[C@@H]1CN(C)C(=O)c2ccc(NS(=O)(=O)c3cn(C)cn3)cc2OC[C@@H](C)N(Cc2ccc(C(F)(F)F)cc2)C[C@H]1C | 0 | - | 0 | - | - | 0 | -
CSc1cccc(NC(=S)N(CCCN2CCCC2)Cc2cccn2Cc2ccc(Cl)cc2)c1 | 0 | 0 | 0 | 0 | 27 | 0 | -
CCc1ccccc1NC(=O)c1cc(S(=O)(=O)N2CCc3ccccc32)cn1C | - | 0 | 0 | 0 | 25.8 | 0 | 0
COc1cccc(CC(=O)n2nc(N)c3cc4ccc(OC)cc4nc32)c1 | - | 0 | 0 | 0 | 32 | 0 | 0
O=C(N/N=C/c1ccc(-c2cccc(C(F)(F)F)c2)o1)c1ccccc1O | 0 | 0 | - | 0 | 32 | 0 | 0
COc1ccc(S(=O)(=O)Nc2ccc3c(c2)C(=O)N([C@H](C)CO)C[C@H](C)[C@@H](CN(C)S(=O)(=O)c2cn(C)cn2)OCCCC[C@@H](C)O3)cc1 | 0 | - | 0 | 0 | - | 0 | -
O=C(CSc1nc(-c2ccccc2)cc(C(F)(F)F)n1)NCc1cccs1 | 0 | 0 | - | - | 27 | 0 | 0
FC(F)(F)c1ccccc1CN1[C@@H]2CNC[C@H]1C2c1ccc(-c2ccncc2)cc1 (stereo not given in full) | 0 | - | - | - | - | 0 | -
CN(C)C(=O)c1cccc(-c2ccc3c(c2)[C@H]2[C@H](CCN2C(=O)C2CC2)[C@@H](CO)N3)c1 | 0 | - | 0 | - | - | 0 | -
COC(=O)C[C@@H]1C=C[C@@H](NC(=O)c2ccccc2)[C@H](CO)O1 | 0 | - | 0 | 0 | - | 0 | -
COc1ccc(-c2[nH]ncc2/C=N/NC(=O)c2ccncc2)c(OC)c1 | 0 | 0 | 0 | 0 | 19 | 0 | 0
